# Published values from different studies.
# Each line is one published result; the experiments were not run side by side.
# Target: Calcium/calmodulin-dependent protein kinase type 1 (CAMK1, Homo sapiens, UniProt Q14012)
Compound,test,setting,remaining binding [%]
O=C(c1ccc(Nc2ncc(Cl)c(-c3cc4ccccc4s3)n2)cc1)N1CCC(N2CCCC2)CC1,"binding, competition with immobilised ligand",1 µM,58
CN(C)c1nccc(-c2cnn3ncccc23)n1,binding,1 µM,100
O=C(c1ccc(Nc2nccc(-c3cc4ccccc4s3)n2)cc1)N1CCC(N2CCCC2)CC1,"binding, competition with immobilised ligand",1 µM,71
O=C(NC[C@@H]1[C@H]2CN(C(=O)OCc3cc(C(F)(F)F)cc(C(F)(F)F)c3)C[C@@H]12)c1ccc2[nH]nnc2c1,"cell-free assay, competition with immobilised ligand",1 µM,77
N[C@@H]1CCN(c2nccc(-c3cnn4ncccc34)n2)C1,binding,1 µM,100
CCCOc1ccc([C@H]2[C@H](C(=O)O)[C@@H](c3ccc4c(c3)OCO4)CN2CC(=O)Nc2c(CC)cccc2CC)cc1,"cell-free assay, competition with immobilised ligand",1 µM,93
C[C@@H](c1ccc(-n2cnc3c(N)ncnc32)cc1)N1CCc2nn(C)c(Cc3ccccc3)c2C1=O,"binding, competition with immobilised ligand",0.1 µM,89
CN(CCCC(F)(F)F)c1nccc(-c2cnn3ncccc23)n1,binding,1 µM,76
COc1ccc2c(c1)O[C@H](c1ccc(OC)c(OC)c1)C[C@@H]2NC(=O)C1(c2ccc3c(c2)OC(F)(F)O3)CC1,"cell-free assay, competition with immobilised ligand",1 µM,100
O=C(Nc1c[nH]nc1C(=O)NC1CCNCC1)c1cc(F)cc(F)c1,"binding, competition with immobilised ligand",1 µM,74
CN(C)c1nccc(-c2cnc3ncccn23)n1,binding,1 µM,68
Nc1ncc2c(n1)-c1c([nH]c3ccc(C#CC4CC4)cc13)CCCC2,"binding, competition with immobilised ligand",1 µM,100
CC(=O)N1CCC(c2ccc(C(=O)NC(=N)N)cc2C(F)(F)F)CC1,"cell-free assay, competition with immobilised ligand",1 µM,100
O=C(c1ccc(Nc2ncc(Cl)c(-c3ccc(Cl)s3)n2)cc1)N1CCC(N2CCCC2)CC1,"binding, competition with immobilised ligand",1 µM,54
COc1cnc(Nc2cccc(S(N)(=O)=O)c2)nc1N1CCN(c2ccccc2)CC1,"binding, competition with immobilised ligand",1 µM,100
c1cnn2ncc(-c3ccnc(N4CCC45COC5)n3)c2c1,binding,1 µM,80
CO[C@H]1CC[C@H](CNc2ccc(S(=O)(=O)NC(=O)c3ccc(N4CCN(CC5=C(c6ccc(Cl)cc6)CC(C)(C)CC5)CC4)cc3Oc3cnc4[nH]ccc4c3)cc2[N+](=O)[O-])CC1,"cell-free assay, competition with immobilised ligand",1 µM,88
c1cncc(-c2cccc(Nc3nccc(NC4CCCCC4)n3)c2)c1,"binding, competition with immobilised ligand",10 µM,53
CN(c1nccc(-c2cnn3ncccc23)n1)C1CC1,binding,1 µM,82
CN([C@@H]1CCc2c(CC(=O)O)c3ccccc3n2C1)S(=O)(=O)c1ccc(F)cc1,"cell-free assay, competition with immobilised ligand",1 µM,100
